Cl transport mod: KCC2 (human) Cl- transport modulation. Q9H2X9. KCC2 cells, thallium flux FluoZin-2 fluorescence. B-score of Tl+ flux slope (higher = more flux/activation; lower = inhibition) at 10 µM. actives 2.2% (n = 190,000). AID 1456;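 active means thallium flux slope and its plate-corrected score both differing from the plate sample mean at a set confidence after two filtering rounds, in either direction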;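 further: slope of fluorescence scaled to starting intensity during 10 to 20 s after thallium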
Target sequence (Q9H2X9 whole entry, looked up): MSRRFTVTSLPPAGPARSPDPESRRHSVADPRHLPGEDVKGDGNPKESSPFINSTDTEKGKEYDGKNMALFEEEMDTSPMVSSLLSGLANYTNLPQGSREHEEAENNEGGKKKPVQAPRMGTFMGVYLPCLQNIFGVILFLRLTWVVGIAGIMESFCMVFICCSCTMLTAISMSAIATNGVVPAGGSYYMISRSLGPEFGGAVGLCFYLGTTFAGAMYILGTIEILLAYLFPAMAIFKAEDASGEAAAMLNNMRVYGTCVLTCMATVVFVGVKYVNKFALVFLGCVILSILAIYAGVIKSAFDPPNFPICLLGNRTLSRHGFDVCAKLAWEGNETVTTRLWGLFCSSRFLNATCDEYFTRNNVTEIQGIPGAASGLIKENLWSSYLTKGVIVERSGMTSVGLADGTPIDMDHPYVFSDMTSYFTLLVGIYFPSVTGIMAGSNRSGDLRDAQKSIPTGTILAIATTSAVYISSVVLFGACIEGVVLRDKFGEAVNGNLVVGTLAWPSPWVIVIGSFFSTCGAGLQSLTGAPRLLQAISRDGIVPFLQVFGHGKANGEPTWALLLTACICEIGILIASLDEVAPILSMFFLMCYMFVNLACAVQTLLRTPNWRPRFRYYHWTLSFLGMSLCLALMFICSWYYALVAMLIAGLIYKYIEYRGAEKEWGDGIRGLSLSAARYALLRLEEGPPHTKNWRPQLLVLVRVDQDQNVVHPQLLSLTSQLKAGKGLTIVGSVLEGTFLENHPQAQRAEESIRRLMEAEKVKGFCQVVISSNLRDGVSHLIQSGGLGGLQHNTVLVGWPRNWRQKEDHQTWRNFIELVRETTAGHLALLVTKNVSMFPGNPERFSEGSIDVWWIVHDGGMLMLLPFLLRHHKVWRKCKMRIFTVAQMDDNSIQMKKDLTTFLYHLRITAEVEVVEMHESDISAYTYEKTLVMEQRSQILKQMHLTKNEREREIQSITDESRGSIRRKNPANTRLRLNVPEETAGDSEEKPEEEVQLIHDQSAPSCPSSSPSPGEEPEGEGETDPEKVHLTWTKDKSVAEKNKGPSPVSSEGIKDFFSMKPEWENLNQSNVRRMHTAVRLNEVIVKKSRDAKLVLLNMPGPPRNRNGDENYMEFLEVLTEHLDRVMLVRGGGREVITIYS
KCNQ1 inh: blocks the human KCNQ1 potassium channel. P51787. CHO-K1 KCNQ1, FluxOR thallium flux fluorescence; active compounds read high. B-score at 10 µM. actives 1.3% (n = 310,000);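 active means compounds whose thallium flux B-score, printed positive for inhibition, exceeds three library SD while starting fluorescence stays within three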;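 further: channel opened by potassium depolarization with thallium stimulus after 20 min compound exposure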
KCNQ1 pot: potentiators or activators of human KCNQ1 potassium channel; P51787; CHO-K1 KCNQ1, thallium flux FluxOR fluorescence; active compounds read high; B-score at 10 µM; actives 0.35% (n = 310,000); AID 2648;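 active means fluorescence ratio B-score, a plate-corrected score, at least three library SD, with initial intensity B-score within 5 SD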
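Medium – assay buffer, equal DMSO in all wells · Material – CHO-K1 cell line with stable KCNQ1 potassium channel expression · Signal – kinetic FluxOR thallium fluorescence, 10-s 1-Hz baseline, 110-s post-stimulus read · Compound – single concentration per compound, DMSO matched to controls · Schedule – 37 °C overnight plating, 90-min dark dye load, 20-min compound pretreatment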
KCNK3 inh: human KCNK3 channel inhibition, primary screen. O14649. CHO-KCNK3 thallium flux, FluxOR fluorescence; active compounds read low. B-score at 10 µM. actives 0.84% (n = 340,000). AID 602410;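 active means B-score under library mean minus 4 SD, starting fluorescence ratio at most library mean plus 5 SD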;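 further: more negative B-score means stronger inhibition of thallium flux through KCNK3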
KCNK9 inh: human KCNK9 channel inhibition; Q9NPC2; HEK293 KCNK9, FluxOR thallium flux fluorescence; active compounds read low; B-score at 10 µM; actives 1.2% (n = 310,000); AID 488922;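 active means ratio B-score over 3 SD below the library mean, with starting fluorescence within 5 SD of its mean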;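 further: negative B-score means less thallium flux so channel inhibition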
hERG protect: hERG (human) protection from proarrhythmic block | Q12809 | CHO-hERG, FluxOR thallium flux, dofetilide IC70 present | activation (rescue from dofetilide block), less the hit threshold, % at 10 µM | actives 0.51% (n = 310,000);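 active means activation above the mean of controls blocked by dofetilide plus 5 SD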;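 further: thallium influx through hERG after potassium depolarization seen as dye fluorescence rise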
A number is an active result; i = inactive; nt = not tested or not shown. Hits are enriched below; roughly 4.1% of the tested compounds scored in any of these assays.

SMILES | Cl transport mod | KCNQ1 inh | KCNQ1 pot | KCNK3 inh | KCNK9 inh | hERG protect
Cc1cccc(C)c1NC(=S)N(C)CCc1ccccn1 | i | i | i | i | i | i
COc1ccc(-c2noc(CCC(=O)N3CCN(c4ccccc4Br)CC3)n2)cc1 | nt | nt | nt | i | nt | nt
C/C(=N\NC(=S)Nc1ccc(F)cc1)c1ccc2c(c1)OCCO2 | 48 | i | i | i | i | i
COc1cc(/C=C2/CC/C(=C/c3ccc(O)c(OC)c3)C2=O)ccc1O | i | i | i | -9.1 | -7.37 | i
OCC[C@@H]1NCc2cc(CO)cc(-c3ccccc3)c21 | nt | nt | nt | -9.93 | nt | nt
Cn1nc(C(F)(F)F)c2cc(NC(=O)OCc3ccc(C(C)(C)C)cc3)sc21 | i | 7 | i | i | i | i
O=C(c1cc(-c2ccccc2)nc2ccccc12)N1CCN(c2ccccc2O)CC1 | nt | i | i | i | i | i
O=c1cc(-c2ccccc2)oc2ccc(Cl)cc12 | nt | nt | nt | i | nt | nt
COc1ccc(CNc2nc(NC(C)=O)nn2-c2ccccc2)cc1 | nt | i | i | i | i | i
Cc1ccc(N(Cc2ccccc2)C(=O)Cc2ccc(S(=O)(=O)N3CCOCC3)s2)cc1 | nt | nt | nt | i | nt | nt
Cc1ccc2c(COC(=O)c3ccccc3OC(F)F)cc(=O)oc2c1 | nt | i | i | i | i | i
O=C(NCC(c1ccco1)N1CCCC1)c1ccc(Cl)c(S(=O)(=O)N2CCc3ccccc32)c1 (stereo not given) | nt | nt | nt | i | nt | nt
CCS(=O)(=O)N1CCCC(C(=O)N2CCc3ccccc3C2)C1 (stereo not given) | nt | i | i | i | i | i
O=C1CCCN1c1ccc(S(=O)(=O)NCCOc2ccccc2)cc1 | i | i | i | i | i | i
COc1cc(OC)c(C(=O)OCC(=O)Nc2ccc(S(=O)(=O)N3CCOCC3)cc2)cc1OC | nt | nt | nt | i | nt | nt
CCOc1ccc(NC(=O)CN(C)C(=O)c2cc(-c3ccc(OC)cc3)nc3ccccc23)cc1OCC | nt | i | i | i | i | i
CC1CCCC2(C1)NC(=S)c1c(sc3c1CCCC3)N2 (stereo not given) | 54 | i | i | i | i | i
Cc1cc2nc3ccc(=[N+](C)C)cc-3sc2cc1N | i | 6 | i | i | i | i
O=C(NCC(c1ccco1)N1CCc2ccccc2C1)c1ccc(Cl)c([N+](=O)[O-])c1 (stereo not given) | nt | 6 | i | i | i | i
Cc1ccc(S(=O)(=O)c2ccc(Cl)cc2)cc1S(N)(=O)=O | nt | i | i | i | i | i
Oc1c(Br)cc(Br)cc1/C=N/c1nc2c(s1)CCCC2 | nt | i | 13 | i | i | i
N=C1/C(=C/c2coc3ccccc3c2=O)C(=O)N=C2SC(c3ccco3)=NN12 | i | 7 | i | i | i | i
Cc1ccc2nc(-c3ccccc3)cc(C(=O)N3CCN(c4ccccc4O)CC3)c2c1 | nt | 12 | i | i | i | i
COc1ccc(N(CC(=O)Nc2ccccc2OC)S(=O)(=O)c2ccc(NC(C)=O)cc2)cc1 | nt | i | i | i | i | i
CC(C)CN=Cc1c(O)c([N+](=O)[O-])cc2oc3c(c12)CCCC3 | i | i | 15 | i | i | i
SMILES | Cl transport mod | KCNQ1 inh | KCNQ1 pot | KCNK3 inh | KCNK9 inh | hERG protect
Cn1c2ccccc2c(=O)c2ccc(NCCc3cccs3)cc21 | nt | nt | nt | -9.11 | nt | nt
CCCCn1c(N)c(N(CC(C)C)C(=O)c2cccc(-n3cnnn3)c2)c(=O)[nH]c1=O | nt | i | i | i | i | i
COCCn1c(=NC(=O)C2COc3ccccc3O2)sc2cc(S(N)(=O)=O)ccc21 (stereo not given) | i | i | i | i | i | i
COc1ccc(-c2c(C)[nH]n3c(=O)c(Cc4ccccc4)c(C)nc23)cc1OC | i | i | i | i | i | i
CC(C)(C)C(=O)N1CCC2CC1c1cc(Cl)ccc12 (stereo not given) | nt | nt | nt | i | nt | nt
Cc1cccc(C(C)C)c1NC(=O)C(C)OC(=O)Cc1n[nH]c(=O)c2ccccc12 (stereo not given) | nt | i | i | i | i | i
COc1ccc(/C=N/Nc2nc(Nc3ccccc3)nc(N3CCCCC3)n2)cc1OC | i | 7 | i | i | i | i
CC(C)Cn1c(O)c(N=NC(=O)c2cccc(S(=O)(=O)N3CCCCC3)c2)c2ccccc21 | i | i | i | i | -7.94 | i
COc1cc(C(=O)NS(=O)(=O)c2ccccc2C)ccc1Cc1cn(C)c2ccc(NC(=O)OC3CCCC3)cc12 | i | 10 | i | nt | i | i
COc1ccc(OC)c(NC(=S)N2CCN(C/C=C/c3ccccc3)CC2)c1 | i | i | i | i | i | 48.6
CC(C)(C)c1ccc(OCC(O)CN2CCOCC2)cc1 (stereo not given) | nt | i | i | i | i | i
Cc1ccsc1/C=N/NC(=O)C(N)=O | i | i | i | i | i | 4.7
CC1Cc2ccccc2N1C(=O)COC(=O)c1ccccc1NCCO (stereo not given) | nt | i | i | i | i | i
Cc1[nH]n(-c2ccc(F)cc2)c(=O)c1/C=N/c1sc2c(c1C#N)CCCC2 | nt | i | 34 | i | i | 20.0
CC(C)[C@H](NC(=O)[C@@H]1CSC2c3ccccc3C(=O)N21)C(=O)NCc1ccncc1 (stereo not given in full) | nt | i | i | i | i | i
O=C(c1ccccc1)c1ccc2ccccc2c1 | nt | nt | nt | i | nt | nt
O=[N+]([O-])/C=C/c1c(OCc2ccccc2)ccc2ccccc12 | nt | i | i | i | -11 | i
CCCn1c(N)c(N(CCOC)C(=O)c2ccc(-c3ccc(Cl)cc3)o2)c(=O)[nH]c1=O | nt | i | i | i | i | i
CC(=O)c1ccc(N(CC(=O)NC2CCCCC2)C(=O)CNC(=O)c2cccs2)cc1 | nt | i | i | i | i | i
COc1ccc(COC(=O)c2ccc(S(=O)(=O)N3CCCCC3)cc2)cc1OC | nt | nt | nt | i | nt | nt
O=C1[C@H]2[C@@H](c3ccc(F)cc3)N3C(=O)N(c4cccc(Cl)c4)C(=O)[C@@]3(Cc3ccccc3)[C@H]2C(=O)N1C1CCCCC1 | nt | 7 | i | i | i | i
O=C(Nc1ccc(F)cc1)c1ccc2snnc2c1 | nt | i | i | i | i | i
O=C(NC(=S)N1CCCc2ccccc21)c1ccc(Br)cc1 | 71.8 | i | 16 | i | i | 42.9
CCCCn1c(=O)[nH]c(=O)c2c1nc(Cn1ncc(Cl)c(Cl)c1=O)n2CCC | nt | i | 11 | i | i | i
CCOc1ccccc1NC(=O)CCC(=O)Nc1nnc(C2CCCCC2)s1 | nt | i | i | i | i | i
O=C(CCCCCNC(=O)N1CCn2c1nc1ccccc12)NCc1ccc(F)cc1 | nt | i | i | i | i | i
O=C(Nc1cnn(C23CC4CC(CC(C4)C2)C3)c1)c1cnn2c(C(F)(F)F)cc(-c3ccco3)nc12 | i | 11 | i | i | i | i
CCN(CC)CCNC(=S)Nc1ccc2nc(N3CCN(C)CC3)cc(C)c2c1 | nt | i | i | i | i | i
COC(=O)c1ccccc1NC(=O)COC(=O)Cc1ccc(S(=O)(=O)N2CCOCC2)s1 | nt | nt | nt | i | nt | nt
CCN(CC)S(=O)(=O)c1cccc(C(=O)N[C@H](C(=O)NNC(=O)c2ccccc2)C(C)C)c1 | i | i | 33 | i | i | 7.9
